Compounds with a hit are over-represented: about 3.7% of the library has one in this group of screens.
KCNK9 block: blocks the human KCNK9 two-pore domain potassium channel | B-score at 10 µM | HEK293 KCNK9, FluxOR thallium flux fluorescence; hits give low values | AID 488922 | actives 1.2% (n = 310,000) | Q9NPC2;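 active = ratio B-score over 3 SD below the library mean, with starting fluorescence within 5 SD of its mean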;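 note: negative B-score means less thallium flux so channel inhibition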
Target sequence (Q9NPC2 whole entry, looked up, the tested form may be a part): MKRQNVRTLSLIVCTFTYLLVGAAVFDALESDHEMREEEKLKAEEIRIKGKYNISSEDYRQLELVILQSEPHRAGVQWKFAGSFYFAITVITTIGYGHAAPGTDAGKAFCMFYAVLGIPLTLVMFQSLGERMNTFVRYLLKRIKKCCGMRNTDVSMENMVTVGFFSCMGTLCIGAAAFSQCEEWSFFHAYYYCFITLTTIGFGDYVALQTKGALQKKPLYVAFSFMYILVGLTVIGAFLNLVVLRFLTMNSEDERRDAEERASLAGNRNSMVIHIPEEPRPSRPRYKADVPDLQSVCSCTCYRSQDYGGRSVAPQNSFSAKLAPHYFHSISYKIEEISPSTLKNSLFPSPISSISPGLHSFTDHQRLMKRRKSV
KCNQ1 block: inhibitors of human KCNQ1 potassium channel | B-score at 10 µM | actives 1.3% (n = 310,000) | P51787 | CHO-K1 KCNQ1, FluxOR thallium flux fluorescence; hits give high values;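 active = compounds whose thallium flux B-score, printed positive for inhibition, exceeds three library SD while starting fluorescence stays within three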;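 note: channel opened by potassium depolarization with thallium stimulus after 20 min compound exposure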
KCNQ1 act: potentiators or activators of human KCNQ1 potassium channel; P51787; CHO-K1 KCNQ1, thallium flux FluxOR fluorescence; hits give high values; B-score at 10 µM; actives 0.35% (n = 310,000); AID 2648;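 active = fluorescence ratio B-score, a plate-corrected score, at least three library SD, with initial intensity B-score within 5 SD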
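Material: CHO-K1 cells stably expressing KCNQ1. Medium: assay buffer for compound exposure, DMSO matched across wells. Reagent: K+/Tl+ depolarizing stimulus. Compound dosing: single-concentration screen. Times: 37 °C overnight plating, 90-min dark dye load, 20-min compound pretreatment. Technique: FluxOR Tl+ flux fluorescence.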
KCNK3 block: human KCNK3 channel inhibition, primary screen | AID 602410 | O14649 | B-score at 10 µM | actives 0.84% (n = 340,000) | CHO-KCNK3 thallium flux, FluxOR fluorescence; hits give low values;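 active = B-score under library mean minus 4 SD, starting fluorescence ratio at most library mean plus 5 SD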;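 note: more negative B-score means stronger inhibition of thallium flux through KCNK3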
Target sequence (O14649 whole entry, looked up): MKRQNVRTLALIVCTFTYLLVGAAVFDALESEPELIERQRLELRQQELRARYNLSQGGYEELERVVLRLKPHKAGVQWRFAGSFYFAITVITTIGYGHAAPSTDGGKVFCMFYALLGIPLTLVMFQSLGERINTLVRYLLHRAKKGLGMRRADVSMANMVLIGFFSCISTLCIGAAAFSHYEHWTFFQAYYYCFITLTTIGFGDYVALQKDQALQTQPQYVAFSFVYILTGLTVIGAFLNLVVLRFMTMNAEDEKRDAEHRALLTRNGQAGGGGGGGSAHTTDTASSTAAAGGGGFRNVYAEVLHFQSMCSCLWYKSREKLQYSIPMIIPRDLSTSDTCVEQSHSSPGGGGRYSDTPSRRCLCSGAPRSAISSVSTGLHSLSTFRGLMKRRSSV
Kir21 inh: blocks the mouse Kir2.1 inward-rectifier potassium channel; P35561; HEK293-Kir2.1, FluxOR thallium flux fluorescence; hits give low values; B-score at 10 µM; actives 0.85% (n = 310,000);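 active = fluorescence ratio B-score at or below minus 3 SD of library scores, with starting-brightness B-score within 2 SD, cut at about -4.2 in these data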;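 note: channel flux triggered by added potassium and thallium sulfate stimulus; B-score of peak minus minimum fluorescence over baseline after thallium stimulus; more negative B-score means stronger Kir2.1 block with less thallium influx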
hERG rescue: compounds protecting human hERG from proarrhythmic drug block; Q12809; CHO-hERG, FluxOR thallium flux, dofetilide IC70 present; activation (rescue from dofetilide block), less the hit threshold, % at 10 µM; actives 0.51% (n = 310,000);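 active = activation above the mean of controls blocked by dofetilide plus 5 SD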;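 note: thallium influx through hERG after potassium depolarization seen as dye fluorescence rise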
Each line names hits and unclear results; the compound was inactive in the other large screens.

CC(=O)C1CCC2C3CCC4CC(=O)CCC4(C)C3C=CC12C (stereo unspecified)	none (no result: KCNK9 block, KCNQ1 block, KCNQ1 act, Kir21 inh, hERG rescue)
O=C(NCc1ccccn1)c1ccccc1OCc1ccc(F)cc1	none
Cn1c(=O)c2sccc2n2c(CCCC(=O)Nc3ccc(F)cc3F)nnc12	none
COc1cccc(NC(=O)c2ccccc2OCc2c(C)noc2C)c1	KCNK3 block -11 (no result: KCNK9 block, KCNQ1 block, KCNQ1 act, Kir21 inh, hERG rescue)
COc1ccccc1N1CCN(c2ccc3ccccc3n2)CC1	none
CCn1c(C)c(C(C)=O)c(N2CCN(c3ccccc3)CC2)nc1=S	none
CCCCCOC(=O)Cn1c(=O)oc2ccccc21	none
CCOC(=O)C1=NN(C(=O)c2ccc(C)cc2)C(O)(c2ccc(Cl)cc2)C1 (stereo unspecified)	KCNQ1 act 79, hERG rescue 75.6
Cc1ccc(Nc2nc(-c3cccs3)cs2)nc1	hERG rescue 6.1
O=C1/C(=C/c2ccccc2)SC(=S)N1N1C(=O)C2CC2C1=O (stereo unspecified)	none
COc1ccc(-c2csc(NC(=O)Cc3ccccc3F)n2)c(OC)c1	KCNK9 block -6.86
CCC(C)(C)n1nnnc1C(c1cccnc1)N1CCC(Cc2ccccc2)CC1 (stereo unspecified)	KCNK9 block -7.6
O=C1CCC(=O)c2ccc3c4c(ccc1c24)CC3	none (no result: KCNK9 block, KCNQ1 block, KCNQ1 act, Kir21 inh, hERG rescue)
COc1ccccc1NS(=O)(=O)c1ccc(-c2cnc(C3CC3)o2)cc1	none
Cn1c(=O)[nH]c(=O)c2c1nc(N1CCN(c3cccc(Cl)c3)CC1)n2CCCc1ccccc1	none (no result: KCNK3 block)
CCOC(=O)/C(=C/c1ccc(OC(=O)c2ccccc2)cc1)C(C)=O	Kir21 inh -9.4
O=C1CCN2C=Nc3cccc4ccc1c2c34	KCNQ1 block 25
O=C1CCCC(=O)N1c1ccc(NCCOCCO)c([N+](=O)[O-])c1	none
CN(Cc1ccccc1)S(=O)(=O)c1ccc2[nH]c(=O)ccc2c1	none
Cc1ccc(N=Cc2cc(Cl)cc(Cl)c2O)nc1	KCNQ1 act 17, hERG rescue 5.3
CCOC(=O)c1cc(C#N)c(C)nc1N(CC)CC	none
O=c1cnnc(N/N=C/C2CC=CCC2)[nH]1 (stereo unspecified)	none
O=C(NCC1CCCO1)c1ccc(CSCc2cccc(F)c2)o1 (stereo unspecified)	none
Cc1ccc(-n2c(SCC(N)=O)nnc2-c2ccc(S(=O)(=O)N3CCCCC3)cc2)c(C)c1	none
CCCc1cc(-c2nc(N)ncc2-c2ccc3c(c2)OCCCO3)c(O)cc1OC	KCNQ1 block 7
CCN(CC(=O)NCc1ccc(Cl)cc1)C(=O)CSc1ccc(F)cc1	Kir21 inh -4.47
Cc1ccc(CNC(=O)c2ccc3c(=O)[nH]c4c(C(=O)NCC5CCCO5)sc(=S)n4c3c2)cc1 (stereo unspecified)	KCNQ1 block 10
CCOC(=O)c1sc2nccc(N(C)C)c2c1N=CNOCc1c(F)cccc1Cl	KCNQ1 block 8
COc1ccc(N2C(=O)CC2(C#N)c2ccc(OCc3ccccc3)cc2)cc1 (stereo unspecified)	none
Cc1ccc(NS(=O)(=O)c2cc([N+](=O)[O-])ccc2NNC(=S)Nc2cc(C)ccc2C)c(C)c1	KCNQ1 block 6
Clc1ccc(C(c2ccccc2)N2CCN(c3ccccn3)CC2)cc1 (stereo unspecified)	KCNK9 block -7.26
COc1ccc(CCNC(=O)CC2SC(=NCCc3ccccc3)NC2=O)cc1 (stereo unspecified)	none
COc1ccc(Cl)cc1S(=O)(=O)NC(C)C(=O)NCCN1CCOCC1 (stereo unspecified)	none (no result: KCNK9 block, KCNQ1 block, KCNQ1 act, Kir21 inh, hERG rescue)
N#CCN(C(=O)COC(=O)CCCNC(=O)c1ccc(Cl)cc1)c1ccccc1	none (no result: KCNK9 block, KCNQ1 block, KCNQ1 act, Kir21 inh, hERG rescue)
O=C(Nc1ccccc1C(=O)NC(Cc1ccccc1)C(=O)NC1CCCCCC1)c1ccccc1 (stereo unspecified)	KCNQ1 block 6
Cc1c(Br)c(C(F)(F)F)nn1CC(=O)NCc1ccccc1	none
Cc1ccc(NS(=O)(=O)c2cc([N+](=O)[O-])ccc2NNC(=S)Nc2cccc(Cl)c2)c(C)c1	KCNQ1 block 6
COc1ccc(-c2csc(NC(=O)CSC(C)C(=O)Nc3cc(C)on3)n2)cc1OC (stereo unspecified)	none (no result: KCNK9 block, KCNQ1 block, KCNQ1 act, Kir21 inh, hERG rescue)
Cc1ccc(NC(=O)Nc2ccc3c(c2)CCC3)cc1	none
COc1ccc(-c2csc(Nc3ncccc3C)n2)cc1OC	none
O=C(c1ccccc1)c1cc([N+](=O)[O-])ccc1N1CCOCC1	none
C#CCCOC(=O)N1C2=NC(C(=O)OC)=C(C(=O)OC)[C@@H]3N(C)c4ccccc4[C@]23C[C@H]1C(=O)OC	none
O=C(NC1CCCC1)c1sc(=S)n2c1[nH]c(=O)c1ccccc12	none
CC(C)(C)OC(=O)N1CCC[C@H]1c1nnc(SCc2c(Cl)cccc2Cl)o1	none
CC(CC(=O)Nc1cccc(Cl)c1)c1ccccc1 (stereo unspecified)	none
CCN(CC)S(=O)(=O)c1cc(NC(=O)CSCc2c(C)noc2C)ccc1C	KCNK3 block -10 (no result: KCNK9 block, KCNQ1 block, KCNQ1 act, Kir21 inh, hERG rescue)
O=C(Cn1nnc2ccccc21)c1cccc([N+](=O)[O-])c1	hERG rescue 5.3
CCOc1cc(/C=N/NC(=O)c2ccc(O)cc2)ccc1Oc1nc(Cl)ncc1F	KCNK9 block -7.77
O=C1CC2(CCCCC2)Oc2ccccc21	hERG rescue 5.4
Cc1ccc[n+](CC(=O)Nc2cc(C(F)(F)F)ccc2Cl)c1	none
Cc1nc(N2CCN(Cc3ccccc3)CC2)c(C#N)c2c1COC(C)(C)C2	Kir21 inh -7.51
COc1cc(Cn2c(=O)c3c(OC)c(C)cnc3n(C)c2=O)cc(OC)c1	none
O=c1cc2c(nn1Cc1c(Cl)cccc1Cl)-c1ccccc1CC2	KCNQ1 act 9
CC(C)(C)c1ccccc1OCCOCCNCc1ccccc1	Kir21 inh -9.3
Cc1occc1C(=O)NNC(=S)NC(=O)COc1ccc(Cl)cc1Cl	KCNQ1 act 75, hERG rescue 61.8
CCn1c(C)c(C(C)=O)c(N2CCN(c3ccccn3)CC2)nc1=S	KCNK9 block -6.7
O=C1C=C(c2ccc3ccccc3c2)C[C@@H](c2ccc(F)cc2)C1	none (no result: KCNK9 block, KCNQ1 block, KCNQ1 act, Kir21 inh, hERG rescue)
O=C(NCc1ccccc1)c1ccc2c(=O)[nH]c3c(C(=O)NCC4CCCO4)sc(=S)n3c2c1 (stereo unspecified)	KCNQ1 block 8
Cc1cccc(Cn2c(C(=O)OC(C)C)cc3c2ccn3C)c1	KCNQ1 block 6
Cc1ccc(C)c(NC(=O)c2ccc3c(c2)N(Cc2ccc(F)cc2)C(=O)CS3=O)c1 (stereo unspecified)	none
CC(C)(C)c1nnc(SCC(=O)Nc2ccc(N3CCCCC3)cc2)n1N	none (no result: KCNK9 block, KCNQ1 block, KCNQ1 act, Kir21 inh, hERG rescue)
CC1Sc2ccc(S(=O)(=O)CCC(=O)Nc3ccccn3)cc2NC1=O (stereo unspecified)	none
CC(CC(=O)Nc1ccc(F)c([N+](=O)[O-])c1)c1ccccc1 (stereo unspecified)	KCNQ1 block 6
Cc1c(NC(=O)C(Sc2ccccc2)c2ccccc2)cccc1[N+](=O)[O-] (stereo unspecified)	none
O=C(CSC1=NS(=O)(=O)c2ccccc2N1)Nc1cccc(F)c1	none

Assay outcomes (PubChem BioAssay)
